Screening results from PubChem BioAssay.
S100A4 MyoIIA = inhibitors of S100A4-myosin IIA peptide binding, primary screen, biochemical, fluorescence polarization, TAMRA-MyoIIA peptide; inhibition, % at 10.7 µM; Protein S100-A4 (Homo sapiens), P26447; 360,000 compounds, 0.14% hits; AID 652163, 2013;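 active means mean inhibition of at least 70% across replicates, with every replicate also reaching that level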
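Material: S100A4 monomer protein | Medium: HEPES pH 7.2 with CaCl2, KCl, NaCl, DTT, Triton | Reagent: Labelled myosin peptide probe, 5 nM | Doses: One dose per compound | Times: 5 min incubation before reading | Benchmarks: Neutral control DMSO, positive control TFP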
Ecoli rRNA inh = reduced GFP signal of wild-type E. coli, primary screen, bacterial rRNA inhibitor project, GFP/RFP fluorescence, OD600, single point; E. coli WT GFP vs humanized-ribosome RFP mutants, 24 h; active compounds read low; DMSO median 0, no signal -100; GFP signal change (wild-type ribosome), % (test concentration not listed); 350,000 compounds, 1.6% hits;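 active means significant combined selectivity score with lowered wild-type GFP, culture density cut under 30%, mutant RFP and density less affected; inactive means any of these conditions unmet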
ERAP1 HTS inh = human ERAP1 aminopeptidase inhibitors, primary screen, biochemical, single point, plate reader; inhibition, % at 10.7 µM; recombinant ERAP1, Leu-AMC fluorescence, 60 min; 340,000 compounds, 0.15% hits; AID 652197, 2013; Endoplasmic reticulum aminopeptidase 1 (Homo sapiens), Q9NZ08;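 active means mean replicate inhibition of at least 30%, or all replicates individually reaching that 30% level; inactive means mean below 30% and not every replicate reaching it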;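 further: 0% = neutral control wells and 100% = L-leucinethiol positive control wells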
SIRT5 block = SIRT5 desuccinylase inhibitors, primary screen, biochemical, fluorescence imaging, single point, set 5 | NAD-dependent protein deacylase sirtuin-5, mitochondrial (Homo sapiens), Q9NXA8 | 330,000 compounds, 1.1% hits | inhibition, % at 15 µM | AID 652115, 2013 | Purified SirT5, succinyl-peptide AMC, trypsin-coupled fluorescence; in the data active means inhibition above about 15%
Target sequence (Q9NXA8 whole entry, looked up): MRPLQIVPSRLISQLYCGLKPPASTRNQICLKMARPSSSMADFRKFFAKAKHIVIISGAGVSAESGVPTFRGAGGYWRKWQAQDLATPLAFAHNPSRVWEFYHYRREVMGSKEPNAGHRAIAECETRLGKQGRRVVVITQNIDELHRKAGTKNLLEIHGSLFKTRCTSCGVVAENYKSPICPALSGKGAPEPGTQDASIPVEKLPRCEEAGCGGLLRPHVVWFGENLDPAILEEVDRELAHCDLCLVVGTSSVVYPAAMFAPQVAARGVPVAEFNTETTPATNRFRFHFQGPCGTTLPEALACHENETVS
CFTR F508del cor = F508del CFTR correction, initial screen, CFBE line, single point. CFBE cells, YFP halide quenching; stimulated with forskolin plus potentiator P3; % fluorescence drop versus neutral controls. activity (quench increase), % at 7.58 µM. 350,000 compounds, 0.36% hits. AID 720511, 2013;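 active means mean added fluorescence quench of at least 8% versus neutral control, with both replicates also reaching 8%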;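 further: cells transiently co-express mutant CFTR-F508del with the halide-sensitive YFP; corrector assay measuring rescue of mutant channel to the surface after 24 h compound exposure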
* marks the source's active call; other numbers are inactive results. Compounds with a hit are over-represented: about 3.1% of the library has one in this group of screens.

For C[C@@H]1CCCCO[C@H](CN(C)S(=O)(=O)c2ccc(F)cc2)[C@@H](C)CN([C@@H](C)CO)C(=O)c2cc(NS(=O)(=O)c3ccc(Cl)cc3)ccc2O1 the results were S100A4 MyoIIA 0.8, Ecoli rRNA inh 1.1, ERAP1 HTS inh 0.1, SIRT5 block 17.4* and CFTR F508del cor 0.0.
`Cc1ccc2nc(N(CCCN(C)C)C(=O)c3ccc4ncsc4c3)sc2c1` gave S100A4 MyoIIA -0.2, Ecoli rRNA inh 2.4, ERAP1 HTS inh 64.0*, SIRT5 block -3.5 and CFTR F508del cor 1.1.
For O=C(CN1C(=O)/C(=C/c2ccc(F)cc2)SC1=S)N1CCN(CCc2ccccn2)CC1 the results were S100A4 MyoIIA 8.8, Ecoli rRNA inh -29.6*, ERAP1 HTS inh -2.4, SIRT5 block -1.0 and CFTR F508del cor 4.7.
`C[C@@H]1CCCCO[C@H](CN(C)S(=O)(=O)c2ccccc2)[C@H](C)CN([C@@H](C)CO)C(=O)c2cc(NS(=O)(=O)c3ccc(F)cc3)ccc2O1` gave S100A4 MyoIIA 2.5, Ecoli rRNA inh -2.7, ERAP1 HTS inh -0.8, SIRT5 block 8.2 and CFTR F508del cor 0.8.
Screening CC1(C)CC(N2CCCC2)=CC(=[N+]2CCCCCC2)C1 returned S100A4 MyoIIA -1.9, Ecoli rRNA inh -20.6*, ERAP1 HTS inh 15.8, SIRT5 block 2.4 and CFTR F508del cor 2.3.
COc1ccc(NC(=O)N(C)C[C@H]2Oc3c(cccc3N(C)C)C(=O)N([C@H](C)CO)C[C@H]2C)cc1 was read as S100A4 MyoIIA -18.6, Ecoli rRNA inh -2.2, ERAP1 HTS inh 3.7, SIRT5 block -0.2 and CFTR F508del cor 8.1*.
CO[C@H]1CN(C)C(=O)c2ccc(NC(=O)c3cc(C)on3)cc2OC[C@H](C)N(C(C)=O)C[C@H]1C was read as S100A4 MyoIIA 9.8, Ecoli rRNA inh -0.5, ERAP1 HTS inh -0.2, SIRT5 block -0.7 and CFTR F508del cor -0.8.
For NC(=O)COC(=O)c1ccc(-c2ccc(O)cc2)cc1 the results were S100A4 MyoIIA -3.9, Ecoli rRNA inh 17.1, ERAP1 HTS inh 0.6, SIRT5 block -0.1 and CFTR F508del cor 1.7.
Screening CCSC1=C(C#N)C(c2ccc(C)s2)CC(=O)N1 (stereo not given) returned S100A4 MyoIIA 1.9, Ecoli rRNA inh 12.2, ERAP1 HTS inh 4.9, SIRT5 block 15.7* and CFTR F508del cor 0.3.
`CCN(CC(=O)Nc1ccccc1OC)CC(=O)Nc1ccccc1-c1ccccc1` gave S100A4 MyoIIA 0.4, Ecoli rRNA inh -32.0*, ERAP1 HTS inh -0.7 and CFTR F508del cor -0.7.
Cc1ccc(NC(=O)C(=O)NCC2CCCN2S(=O)(=O)c2cccs2)cc1C (stereo not given) was read as S100A4 MyoIIA -3.4, Ecoli rRNA inh -24.1, ERAP1 HTS inh 3.7, SIRT5 block -1.4 and CFTR F508del cor 2.9.
